Converted amounts (≈) assume the structure as drawn.

The test system of data set [1] is Mus musculus. Put plainly: Toxicity in C57BL/6 mouse infected with methicillin-resistant Staphylococcus aureus ATCC 33592 assessed as weight loss at 30 mg/kg, ip administered 1 hr post infection measured on day 3 to 6 post infection. In kind it is organism-based. Set-up: dose 30 mg/kg, route intraperitoneal. To be noted: in vivo. The method in brief:
(§1)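 Female C57BL/6 mice, N = 5 per group, were infected ip with a 100% lethal dose of MRSA, 7 × 10⁷ CFU in 0.3 ml PBS. At 1 h they received one ip dose of 30 mg/kg in vehicle (40% PEG-400, 10% […], 10% DMSO in normal saline). Body weight and morbidity were recorded daily for 7 days. Mice were sacrificed on significant morbidity, including 20% weight loss.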

The subject of data set [2] is Staphylococcus lugdunensis. The data set is described as follows: Antibacterial activity against Staphylococcus lugdunensis isolate NTUH after 24 hrs by broth microdilution method. Format: functional. A general note: In broth dilution the organism is exposed to a series of concentrations in liquid medium.
In data set [3] the test system is Staphylococcus aureus. The data set is described as follows: Antibacterial activity against methicillin-resistant Staphylococcus aureus ATCC 33592 infected in C57BL/6 mouse assessed as mouse survival time at 30 mg/kg, ip administered 1 hr post infection. Format: functional. The conditions noted are these: route intraperitoneal. The method, boiled down: as §1
For data set [4], the system named is Staphylococcus intermedius. Put plainly: Antibacterial activity against Staphylococcus intermedius ATCC 29663 after 24 hrs by broth microdilution method. Format: functional. The conditions noted are these: ATCC 29663, 24 h.
The test system of data set [5] is Staphylococcus aureus. Put plainly: Bactericidal activity against Staphylococcus aureus ATCC 29213 assessed as decrease in bacterial count at 2 to 8 times compound MIC by time-kill assay. To be noted: TDE = time-dependent effect. In kind it is functional, organism-based. The method, boiled down:
(§2)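 S. aureus ATCC 29213 at 5 × 10⁵ CFU/mL in CAMHB exposed to test agents at 2-, 4- and 8-fold MIC, in triplicate. DMSO-matched medium served as control. At successive times, aliquots serially diluted in PBS and plated on LB agar (37 °C, 16 h). Counts given as CFU/mL, mean ± SD (n = 3); 99.9% killing used as reference.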

Data set [6] deals with Staphylococcus aureus. Put plainly: Bactericidal activity against Staphylococcus aureus ATCC 29213 assessed as decrease in bacterial count at 8 times compound MIC after 24 hrs by time-kill assay. Format: functional. The arrangement: scale not given: the % may be the effect or the level left. The method in brief: as §2
Another data set relates to HT-29. Put plainly: Antiproliferative activity against human HT-29 cells after 24 hrs by MTT assay. Format: cell-based. To be noted: HT-29, 24 h. The method, boiled down:
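HT-29 human colon adenocarcinoma cells seeded at 1 × 10⁴ cells/well in RPMI 1640 with 10% FBS and 10 µg/mL gentamicin, left overnight at 37 °C, 5% CO₂. Medium then replaced with medium holding test agents (final DMSO 0.1%; DMSO-only controls), at least 6 wells per condition, for 24 h. Viability read by MTT (0.5 mg/mL, 2 h, 37 °C), DMSO solubilization, absorbance 570 nm.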
A general note: Formazan colour is commonly taken as a measure of viable cells.

A short description of data set [7]: Selectivity ratio of IC50 for human HT-29 cells to MIC for Staphylococcus aureus ATCC 29213. In kind it is functional. The method in brief:
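Ratio of HT-29 IC50 (MTT assay, 24 h exposure) to MIC against S. aureus ATCC 29213 (CLSI broth microdilution, 24 h, 37 °C).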

For data set [8], the system named is Mus musculus. Put plainly: Toxicity in C57BL/6 mouse infected with methicillin-resistant Staphylococcus aureus ATCC 33592 assessed as mortality at 30 mg/kg, ip administered 1 hr post infection. Format: organism-based. Set-up: dose 30 mg/kg, route intraperitoneal. The conditions noted are these: in vivo. The method, boiled down: as §1
The test system of data set [9] is Mus musculus. Put plainly: Toxicity in C57BL/6 mouse infected with methicillin-resistant Staphylococcus aureus ATCC 33592 assessed as weight loss at 30 mg/kg, ip administered 1 hr post infection measured on day 1 post infection. In kind it is organism-based. Set-up: dose 30 mg/kg, route intraperitoneal. The conditions noted are these: in vivo. The method in brief: as §1

Data set [10] deals with Staphylococcus epidermidis. The data set is described as follows: Antibacterial activity against Staphylococcus epidermidis ATCC 35984 after 24 hrs by broth microdilution method. In kind it is functional. To be noted: RP62A.
For data set [11], the system named is Mus musculus. The data set is described as follows: Toxicity in C57BL/6 mouse infected with methicillin-resistant Staphylococcus aureus ATCC 33592 assessed as decrease in body temperature at 30 mg/kg, ip administered 1 hr post infection. To be noted: in vivo. In kind it is organism-based. Set-up: dose 30 mg/kg, route intraperitoneal. The method in brief:
as §1

Data set [12] has as its system Mus musculus. The data set is described as follows: Toxicity in C57BL/6 mouse infected with methicillin-resistant Staphylococcus aureus ATCC 33592 assessed as weight loss at 30 mg/kg, ip administered 1 hr post infection. In kind it is organism-based. The arrangement: dose 30 mg/kg, route intraperitoneal. To be noted: in vivo. The method, boiled down:
as §1

For data set [13], the system named is Mus musculus. Put plainly: Toxicity in C57BL/6 mouse infected with methicillin-resistant Staphylococcus aureus ATCC 33592 assessed as lethargy at 30 mg/kg, ip administered 1 hr post infection. Format: organism-based. The conditions noted are these: in vivo. The arrangement: dose 30 mg/kg, route intraperitoneal. The method, boiled down: as §1
Data set [14] has as its system Staphylococcus aureus. Put plainly: Antibacterial activity against Staphylococcus aureus ATCC 29213 after 24 hrs by broth microdilution method. In kind it is functional. The conditions noted are these: ATCC 29213, 24 h.
The subject of data set [15] is Staphylococcus aureus. The data set is described as follows: Antibacterial activity against Staphylococcus aureus assessed as log decrease in bacterial CFU at 32 ug/ml after 24 hrs. In kind it is functional.

For the compound `NS(=O)(=O)Nc1ccc(-n2nc(C(F)(F)F)cc2-c2c3ccccc3cc3ccccc23)cc1`, the Activity entry was “Non-toxic” in the data set on Mus musculus [1]; “tde” in the data set with Staphylococcus aureus [5]; 99.99% in the data set with Staphylococcus aureus [6]; “Toxic” with Mus musculus [8]; “Toxic” in the data set on Mus musculus [9]. The MIC in data set [2] turned out to be 4 µg/mL (≈ 8.29 µM); in data set [4], 0.5 µg/mL (≈ 1.04 µM); in data set [10], 1 µg/mL (≈ 2.07 µM). Further, the Survival in the data set on Staphylococcus aureus [3] stood at 7 days. The compound also gave an IC50 in the data set with HT-29 of 20 µg/mL (≈ 41.5 µM). Moreover, in [7], the Ratio is listed as 40.

Take `NS(=O)(=O)Nc1ccc(-n2nc(C(F)(F)F)cc2-c2ccc3c(ccc4ccccc43)c2)cc1`: the minimum inhibitory concentration (MIC) was determined as 2 µg/mL (≈ 4.15 µM) in data set [2], 1 µg/mL (≈ 2.07 µM) in data set [4], 1 µg/mL (≈ 2.07 µM) in the data set on Staphylococcus aureus [14] and 2 µg/mL (≈ 4.15 µM) in data set [10]. In addition, the Activity entry in the data set on Mus musculus [11] was “Toxic”; in the data set on Staphylococcus aureus [5], “tde”; with Staphylococcus aureus [6], 99.91%; in the data set on Mus musculus [12], > 20%; with Mus musculus [13] it was “Toxic”. Moreover, the Survival result in the data set on Staphylococcus aureus [3] is recorded as “<=2 day”. In [7], the Ratio was 12.

In the data set with HT-29, `Cc1ccc(-c2cc(C(F)(F)F)nn2-c2ccc(S(N)(=O)=O)cc2)cc1` [CELECOXIB] showed an IC50 of 18 µg/mL (≈ 47.2 µM). Besides, the FC in the data set with Staphylococcus aureus [15] is 6. In addition, the Ratio in data set [7] amounted to 0.6. Besides, the MIC against Staphylococcus aureus [14] is 32 µg/mL (≈ 83.9 µM); in data set [10], 16 µg/mL (≈ 42 µM).

What is called MIC is the lowest concentration that inhibits growth of the organism. A word on the IC50: it is the concentration that inhibits the measured activity by half.

Values taken from ChEMBL document CHEMBL2057145, “Development of novel antibacterial agents against methicillin-resistant Staphylococcus aureus” (Bioorg Med Chem, 2012).
